Assay results published in ChEMBL document CHEMBL4130626, “α-Arylidene Diacylglycerol-Lactones (DAG-Lactones) as Selective Ras Guanine-Releasing Protein 3 (RasGRP3) Ligands” (J Med Chem, 2018).

Legend:
[1] = target: Protein kinase C alpha type (Homo sapiens, UniProt P17252); assay: Displacement of [3H]PDBu from full length recombinant human PKCalpha expressed in baculovirus expression system after 5 mins by scintillation counting
In short: (§1)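 Competition of [3H]PDBu binding by polyethylene glycol precipitation, with 100 µg/ml phosphatidylserine and ≤0.003% Triton X-100, 5 min at 37 °C. Proteins: full-length purified human PKCα, PKCε; full-length RasGRP1; MBP-RasGRP3 from E. coli BL21(DE3) induced with 0.3 mM IPTG 6 h at room temperature. Ki mean ± SEM of ≥2 experiments, triplicate points.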

[2] = target: T1, Ras guanyl-releasing protein 3 (Homo sapiens, UniProt Q8IV61); assay: Displacement of [3H]PDBu from full length MBP-tagged human RasGRP3 expressed in Escherichia coli BL21 (DE3) after 5 mins by scintillation counting; in short: as §1
T1 sequence (Q8IV61 whole entry): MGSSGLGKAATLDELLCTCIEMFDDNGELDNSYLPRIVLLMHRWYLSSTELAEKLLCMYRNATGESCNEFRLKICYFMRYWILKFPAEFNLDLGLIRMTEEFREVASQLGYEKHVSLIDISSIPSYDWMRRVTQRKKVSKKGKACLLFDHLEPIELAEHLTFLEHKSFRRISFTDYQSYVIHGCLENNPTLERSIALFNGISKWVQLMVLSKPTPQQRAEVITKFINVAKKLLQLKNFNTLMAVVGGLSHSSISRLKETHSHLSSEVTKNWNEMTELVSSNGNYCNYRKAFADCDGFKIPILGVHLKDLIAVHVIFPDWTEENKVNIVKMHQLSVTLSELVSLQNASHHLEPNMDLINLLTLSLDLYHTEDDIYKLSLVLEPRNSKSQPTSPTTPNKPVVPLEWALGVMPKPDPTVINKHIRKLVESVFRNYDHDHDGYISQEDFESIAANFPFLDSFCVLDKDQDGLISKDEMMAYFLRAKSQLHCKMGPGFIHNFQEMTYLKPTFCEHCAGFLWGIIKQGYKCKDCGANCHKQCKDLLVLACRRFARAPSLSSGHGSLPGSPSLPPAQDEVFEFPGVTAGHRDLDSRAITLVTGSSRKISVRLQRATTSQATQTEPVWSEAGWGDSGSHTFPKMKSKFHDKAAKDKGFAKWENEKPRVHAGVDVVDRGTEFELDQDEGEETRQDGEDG

[3] = target: T2, Protein kinase C epsilon type (Homo sapiens, UniProt Q02156); assay: Displacement of [3H]PDBu from full length recombinant human PKCepsilon expressed in baculovirus expression system after 5 mins by scintillation counting; in short: as §1
T2 sequence (Q02156 whole entry): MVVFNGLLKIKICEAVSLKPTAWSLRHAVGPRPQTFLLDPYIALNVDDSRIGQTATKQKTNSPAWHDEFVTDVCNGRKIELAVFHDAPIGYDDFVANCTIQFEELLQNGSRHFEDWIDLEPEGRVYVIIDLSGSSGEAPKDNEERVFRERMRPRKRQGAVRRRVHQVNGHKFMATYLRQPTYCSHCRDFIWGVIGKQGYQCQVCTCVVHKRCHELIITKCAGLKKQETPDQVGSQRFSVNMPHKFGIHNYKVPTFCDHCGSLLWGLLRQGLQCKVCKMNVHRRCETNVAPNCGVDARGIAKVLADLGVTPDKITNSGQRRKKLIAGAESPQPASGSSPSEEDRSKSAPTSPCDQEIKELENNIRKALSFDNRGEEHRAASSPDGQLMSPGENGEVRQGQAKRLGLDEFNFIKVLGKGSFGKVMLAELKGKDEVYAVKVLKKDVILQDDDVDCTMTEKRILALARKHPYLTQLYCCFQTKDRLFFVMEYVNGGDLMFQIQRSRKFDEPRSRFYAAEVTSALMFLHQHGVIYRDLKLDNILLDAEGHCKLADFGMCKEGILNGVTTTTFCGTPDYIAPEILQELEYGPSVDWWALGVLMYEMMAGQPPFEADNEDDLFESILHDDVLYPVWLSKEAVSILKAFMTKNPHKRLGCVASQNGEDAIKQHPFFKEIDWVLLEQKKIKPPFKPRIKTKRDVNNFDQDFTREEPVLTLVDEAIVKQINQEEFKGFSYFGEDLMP

Homo sapiens = species: Homo sapiens; assay: Selectivity ratio of Ki for GST-tagged PKCalpha C1 domain to Ki for human RasGRP3 overexpressed in HEK-293 cells

Ki [1]	Ki [2]	Ki [3]	SMILES	Ratio Ki (Homo sapiens)
1480 nM	271 nM	328 nM	CN(C)c1ccc(C(=O)OCC2(CO)C/C(=C\c3ccccn3)C(=O)O2)cc1 (configuration not stated)	–
2310 nM	69.7 nM	3410 nM	Cn1cc(/C=C2\CC(CO)(COC(=O)/C=C/c3ccccn3)OC2=O)c2ccccc21 (configuration not stated)	–
146 nM	11.2 nM	208 nM	Cn1cc(/C=C2\CC(CO)(COC(=O)c3ccc(Cl)cc3)OC2=O)c2ccccc21 (configuration not stated)	–
446 nM	26.5 nM	380 nM	COc1ccc(C(=O)OCC2(CO)C/C(=C\c3cn(C)c4ccccc34)C(=O)O2)cc1 (configuration not stated)	–
> 30000 nM	3490 nM	> 30000 nM	Cn1cc(/C=C2\CC(CO)(COC(=O)C(C)(C)C)OC2=O)c2cc([N+](=O)[O-])ccc21 (configuration not stated)	–
135 nM	5.3 nM	122 nM	CCCCCCC(=O)OCC1(CO)C/C(=C\c2cn(C)c3ccccc23)C(=O)O1 (configuration not stated)	–
249 nM	4.76 nM	208 nM	COc1ccc2c(c1)c(/C=C1\CC(CO)(COC(=O)C(C)(C)C)OC1=O)cn2C (configuration not stated)	–
25.2 nM	2.69 nM	6.51 nM	O=C1OC(CO)(COC(=O)c2ccc(Cl)cc2)C/C1=C\c1ccc(Cl)cc1 (configuration not stated)	–
13.6 nM	0.53 nM	2.57 nM	CC(C)(C)C(=O)OCC1(CO)C/C(=C\c2ccc(Cl)cc2)C(=O)O1 (configuration not stated)	–
31.7 nM	0.84 nM	42.8 nM	CCCC(CCC)C(=O)OCC1(CO)C/C(=C\c2cn(C)c3ccccc23)C(=O)O1 (configuration not stated)	–
82.2 nM	7 nM	18.3 nM	COc1ccc(/C=C2\CC(CO)(COC(=O)c3ccc(N(C)C)cc3)OC2=O)cc1 (configuration not stated)	–
–	–	–	CN(C)c1ccc(C(=O)OCC2(CO)C/C(=C\c3ccc([N+](=O)[O-])cc3)C(=O)O2)cc1 (configuration not stated)	90
30.1 nM	1.54 nM	6.8 nM	COc1ccc(/C=C2\CC(CO)(COC(=O)c3ccc(Cl)cc3)OC2=O)cc1 (configuration not stated)	–
114 nM	2.8 nM	35.3 nM	CC(C)(C)C(=O)OCC1(CO)C/C(=C\c2coc3ccccc23)C(=O)O1 (configuration not stated)	–
79.1 nM	4.32 nM	104 nM	Cn1cc(/C=C2/CC(CO)(COC(=O)C(C)(C)C)OC2=O)c2cc(Cl)ccc21 (configuration not stated)	–
28.8 nM	1.67 nM	8.17 nM	CC(C)(C)C(=O)OCC1(CO)C/C(=C\c2csc3ccccc23)C(=O)O1 (configuration not stated)	–
–	–	–	COc1ccc(C(=O)OCC2(CO)C/C(=C\c3ccc([N+](=O)[O-])cc3)C(=O)O2)cc1 (configuration not stated)	20
31.3 nM	2.15 nM	42 nM	Cn1cc(/C=C2\CC(CO)(COC(=O)C3CCC(C(C)(C)C)CC3)OC2=O)c2ccccc21 (configuration not stated)	–
42.3 nM	1.01 nM	39.3 nM	Cn1cc(/C=C2\CC(CO)(COC(=O)C(C)(C)C)OC2=O)c2cc(Cl)ccc21 (configuration not stated)	–
29 nM	3.58 nM	60.6 nM	CC(C)(C)C(=O)OCC1(CO)C/C(=C\c2cn(CC3CC3)c3ccccc23)C(=O)O1 (configuration not stated)	–
> 30000 nM	1390 nM	> 30000 nM	Cn1cc(/C=C2/CC(CO)(COC(=O)C(C)(C)C)OC2=O)c2cc([N+](=O)[O-])ccc21 (configuration not stated)	–

Ki [1]	Ki [2]	Ki [3]	SMILES	Ratio Ki (Homo sapiens)
3640 nM	192 nM	1120 nM	CC(C)(C)C(=O)OCC1(CO)C/C(=C\c2ccccn2)C(=O)O1 (configuration not stated)	–
27.6 nM	2.25 nM	7.1 nM	COc1ccc(C(=O)OCC2(CO)C/C(=C\c3ccc(Cl)cc3)C(=O)O2)cc1 (configuration not stated)	–
39 nM	5.07 nM	41.5 nM	CC(C)CC(CC(C)C)C(=O)OCC1(CO)C/C(=C\c2cn(C)c3ccccc23)C(=O)O1 (configuration not stated)	–
1190 nM	89.7 nM	199 nM	COc1ccc(C(=O)OCC2(CO)C/C(=C\c3ccccn3)C(=O)O2)cc1 (configuration not stated)	–
375 nM	15.7 nM	780 nM	Cn1cc(/C=C/C(=O)OCC2(CO)C/C(=C\c3cn(C)c4ccccc34)C(=O)O2)c2ccccc21 (configuration not stated)	–
15.6 nM	3.03 nM	19.4 nM	CC(C)Cn1cc(/C=C2\CC(CO)(COC(=O)C(C)(C)C)OC2=O)c2ccccc21 (configuration not stated)	–
25.4 nM	1.81 nM	6.39 nM	CN(C)c1ccc(/C=C2\CC(CO)(COC(=O)c3ccc(Cl)cc3)OC2=O)cc1 (configuration not stated)	–
65.9 nM	1.07 nM	7.87 nM	CN(C)c1ccc(/C=C2\CC(CO)(COC(=O)C(C)(C)C)OC2=O)cc1 (configuration not stated)	–
184 nM	7.22 nM	131 nM	Cn1nc(/C=C2\CC(CO)(COC(=O)C(C)(C)C)OC2=O)c2ccccc21 (configuration not stated)	–
30.4 nM	2.73 nM	9.5 nM	CN(C)c1ccc(C(=O)OCC2(CO)C/C(=C\c3ccc(Cl)cc3)C(=O)O2)cc1 (configuration not stated)	–
112 nM	2.86 nM	98.2 nM	Cn1cc(/C=C2\CC(CO)(COC(=O)C3CCCCC3)OC2=O)c2ccccc21 (configuration not stated)	–
72 nM	1.09 nM	10.1 nM	COc1ccc(/C=C2\CC(CO)(COC(=O)C(C)(C)C)OC2=O)cc1 (configuration not stated)	–
252 nM	26.8 nM	39.4 nM	CN(C)c1ccc(/C=C2\CC(CO)(COC(=O)c3ccc(N(C)C)cc3)OC2=O)cc1 (configuration not stated)	–
25.6 nM	1.87 nM	19.2 nM	CCCCn1cc(/C=C2\CC(CO)(COC(=O)C(C)(C)C)OC2=O)c2ccccc21 (configuration not stated)	–
383 nM	29 nM	92.3 nM	O=C1OC(CO)(COC(=O)c2ccc(Cl)cc2)C/C1=C\c1ccccn1 (configuration not stated)	–
62.5 nM	11.7 nM	73.3 nM	CC(C)(C)C(=O)OCC1(CO)C/C(=C/c2coc3ccccc23)C(=O)O1 (configuration not stated)	–
128 nM	7.48 nM	18.2 nM	COc1ccc(C(=O)OCC2(CO)C/C(=C\c3ccc(N(C)C)cc3)C(=O)O2)cc1 (configuration not stated)	–
186 nM	18.2 nM	220 nM	CN(C)c1ccc(C(=O)OCC2(CO)C/C(=C\c3cn(C)c4ccccc34)C(=O)O2)cc1 (configuration not stated)	–
37 nM	4.26 nM	12.5 nM	CC(C)(C)C(=O)OCC1(CO)C/C(=C/c2csc3ccccc23)C(=O)O1 (configuration not stated)	–
84.7 nM	4.17 nM	13.4 nM	COc1ccc(/C=C2\CC(CO)(COC(=O)c3ccc(OC)cc3)OC2=O)cc1 (configuration not stated)	–
439 nM	25 nM	672 nM	Cn1cc(/C=C2\CC(CO)(COC(=O)/C=C/c3ccccc3)OC2=O)c2ccccc21 (configuration not stated)	–
